TAAR1 agonist: human TAAR1 agonism. Q96RJ0. CHO RD-HGA16 TAAR1, Fluo-8 calcium fluorescence; vehicle wells 0%, saturating PEA agonist 100%. activation, % at 3 µM. 360,000 tested, 0.99% active. AID 624467;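 active = activation above the mean activation of all test compounds in the run plus 3 SD, cut at about 38% in these data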
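Benchmarks: low control DMSO, high control PEA (EC100); System: CHO RD-HGA16 cells carrying human TAAR1 plus Gα16; Detection: Fluo-8 fluorescence, 5 s baseline then 140 s kinetic read; Schedule: 17-24 h plating, Fluo-8 75 min 37 °C, 30 min RT; Read-out basis: % activation from peak over basal fluorescence ratio, DMSO-to-PEA scaled.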
TRPML3 ag: human mucolipin-3 channel agonism; Q8TDD5; HEK293 TRPML3-YFP, Fluo-8 calcium fluorescence; 100% = the carbachol control signal; activation, % at 3 µM; 220,000 tested, 0.29% active;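 active = activation above its plate's cutoff, the mean activation of the plate's test wells plus 3 SD, cut at about 12% in these data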;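 note: 0% = DMSO only wells and 100% = carbachol wells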
Target sequence (Q8TDD5 whole entry, looked up): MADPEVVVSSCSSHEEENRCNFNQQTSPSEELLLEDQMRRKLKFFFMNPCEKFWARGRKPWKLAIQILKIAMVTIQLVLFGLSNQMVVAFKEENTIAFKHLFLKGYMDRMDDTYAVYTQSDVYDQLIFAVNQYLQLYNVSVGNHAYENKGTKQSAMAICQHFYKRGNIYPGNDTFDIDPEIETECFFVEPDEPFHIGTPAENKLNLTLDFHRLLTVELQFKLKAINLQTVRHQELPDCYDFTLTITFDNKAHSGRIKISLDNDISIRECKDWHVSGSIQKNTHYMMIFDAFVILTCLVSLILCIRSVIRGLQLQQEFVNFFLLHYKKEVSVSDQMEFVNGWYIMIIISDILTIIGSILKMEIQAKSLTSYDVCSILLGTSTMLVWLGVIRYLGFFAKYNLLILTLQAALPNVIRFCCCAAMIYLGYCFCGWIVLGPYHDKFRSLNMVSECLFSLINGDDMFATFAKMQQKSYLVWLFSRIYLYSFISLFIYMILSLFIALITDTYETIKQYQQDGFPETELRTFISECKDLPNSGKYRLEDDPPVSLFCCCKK
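Test system: TRPML3-YFP stable HEK293 cells. Doses: single point at 3 µM. Incubation: dye loading 1 h 37 °C then 30 min ambient, 125 s read. Signal: Fluo-8 calcium dye fluorescence, ex 470-495, em 515-575 nm. Measure: percent activation from peak-to-basal fluorescence ratio, scaled between DMSO and carbachol.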
TRPN1 ag: zebrafish TRPN1 (NompC) channel agonism. HEK293 zebrafish TRPN1-YFP, Fluo-8 calcium fluorescence; 100% = response to 87 µM carbachol. activation, % at 3 µM. 220,000 tested, 0.18% active. AID 1424;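 active = activation above its plate's cutoff, the mean activation of test wells on that plate plus 3 SD, cut at about 19% in these data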;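 note: 0% = DMSO alone and 100% = 87 µM carbachol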
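Assay system: Zebrafish TRPN1-YFP in HEK293 cells | Incubation: Dye loading 1 h at 37 °C, then 30 min room temperature | Measured by: Kinetic Fluo-8 fluorescence, ex 470-495, em 515-575 nm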
TAAR1 antag: antagonists of human TAAR1. Q96RJ0. CHO RD-HGA16 TAAR1, Fluo-8 calcium fluorescence, antagonist. inhibition, % at 3 µM. 360,000 tested, 1.5% active. AID 624466;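 active = inhibition above a per-plate cutoff, the mean inhibition of test compounds on that plate plus 3 SD, cut at about 49% in these data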;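 note: 0% = DMSO plus EC80 beta-PEA response and 100% = DMSO alone without agonist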
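test system = CHO RD-HGA16 cells bearing hTAAR1 | replication = singlicate | controls = DMSO-only wells and EC80 β-PEA-stimulated wells | reagent = EC80 β-phenethylamine stimulus | read-out basis = percent inhibition of PEA-evoked calcium signal, max/basal emission ratio | schedule = seeding 17-24 h prior, 75-min 37 °C, 30-min RT dye loading | signal = kinetic Fluo-8 calcium fluorescence measurement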
GPR7 antag: human neuropeptides B/W receptor 1 antagonism. P48145. GPR7-expressing cells, fluorescence antagonist assay. inhibition, % at 4.4 µM. 290,000 tested, 1.1% active. AID 1861; in the data active = inhibition above about 16%, passing the limit was not always enough;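 note: cells stimulated with the agonist NPW; 0% = agonist with vehicle and 100% = vehicle without agonist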
LANA-H2B inh: blocks KSHV LANA binding to histone H2A/H2B. Q9QR71. cell-free LANA-H2A/H2B peptide, fluorescence polarization. inhibition, % (concentration not given with the values). 320,000 tested, 0.6% active; in the data active = inhibition mostly above about 10%, no sharp cut-off; inactive = mostly below about 6.7%
* marks the source's active call; other numbers are inactive results. Rows were chosen to be rich in hits. Some 3.4% of all compounds tested hit in one or more screens of this group.

CC(C)(C)OC(=O)C[C@@H]1C/C=C\C[C@@H](CC(=O)N(CCO)Cc2ccccc2)C(=O)NC[C@H](c2ccccc2)OC1=O was read as TAAR1 agonist 23, TAAR1 antag 63* and LANA-H2B inh 1.
COc1cccc(C(=O)/C=C/Nc2ccc(NC(C)=O)cc2)c1 was read as TAAR1 agonist 5, TRPML3 ag 0, TRPN1 ag 1, TAAR1 antag 8, GPR7 antag -12 and LANA-H2B inh 2.
For CC(C)(C)c1ccc(-n2nc(C#N)c(Cl)cc2=O)cc1 the results were TAAR1 agonist 13, TRPML3 ag 5, TRPN1 ag 8, TAAR1 antag 97* and GPR7 antag 84*.
For Cc1cc(C)cc(C(=O)Nc2c3c(nn2C(C)(C)C)CS(=O)(=O)C3)c1 the results were TAAR1 agonist 0, TAAR1 antag -12, GPR7 antag 9 and LANA-H2B inh -2.
`O=[N+]([O-])c1cccc(N/N=C/c2ccc(N3CCOCC3)cc2)c1` gave TAAR1 agonist 14, TAAR1 antag 58*, GPR7 antag -2 and LANA-H2B inh -3.
`O=C(N/N=C/c1ccc(N2CCOCC2)c([N+](=O)[O-])c1)c1ccc(F)cc1` gave TAAR1 agonist 10, TRPML3 ag 0, TRPN1 ag 0, TAAR1 antag 19, GPR7 antag -10 and LANA-H2B inh -3.
CCOc1ccc(C(=O)NCC(=O)N2CCC3(CC2)NCCc2[nH]cnc23)cc1 was read as TAAR1 agonist 5, TAAR1 antag -20, GPR7 antag -11 and LANA-H2B inh 3.
Screening Cc1ccc(S(=O)(=O)N(C)[C@H]2C[C@H]3c4[nH]c5cccc(-c6ccccc6)c5c4CCN3C(=O)[C@H]2[C@H](C)O)cc1 returned TAAR1 agonist 1 and TAAR1 antag 1.
`COc1ccc(Cc2nc(-c3ccc(NC(=O)c4cccnc4)cc3)no2)cc1` gave TAAR1 agonist 55*, TRPML3 ag 0, TRPN1 ag 2, TAAR1 antag 40, GPR7 antag -7 and LANA-H2B inh 2.
`O=C(COc1ccccc1-c1ccccc1)Nc1ccc(S(=O)(=O)NCc2ccco2)cc1` gave TAAR1 agonist 9, TRPML3 ag 0, TRPN1 ag 0, TAAR1 antag 61*, GPR7 antag 5 and LANA-H2B inh -1.
O=C(Nc1ccccc1N1CCOCC1)c1ccc(Br)o1 was read as TAAR1 agonist 12, TRPML3 ag 1, TRPN1 ag -1, TAAR1 antag 10, GPR7 antag -14 and LANA-H2B inh 1.
For CC1(C2CC2)NC(=O)N(CC(=O)Nc2ccc(C(F)(F)F)cc2)C1=O (stereo not given) the results were TAAR1 agonist 12, TAAR1 antag -9 and LANA-H2B inh 12*.
COc1ccc(CNC(=O)c2cccc3c(-c4cccc(C(N)=O)c4)coc23)cc1OC was read as TAAR1 agonist 21 and TAAR1 antag 56*.
Cc1cc(NC(=O)CSc2n[nH]c(N)n2)no1 was read as TAAR1 agonist 0, TRPML3 ag 0, TRPN1 ag 2, TAAR1 antag -11, GPR7 antag 11 and LANA-H2B inh active.
CC(C)(C)c1cc[n+](-c2[nH]c(=O)sc2/C=N/NC([S-])=Nc2ccccc2)cc1 was read as TAAR1 agonist 5, TRPML3 ag 7, TRPN1 ag 9, TAAR1 antag -1, GPR7 antag -2 and LANA-H2B inh 42*.
COc1cccc(-c2nn(-c3ccc(C)cc3)cc2C(=O)N2CCc3cc(OC)c(OC)cc3C2)c1 was read as TAAR1 agonist 7, TAAR1 antag 63* and LANA-H2B inh -1.
`O=C(CCC(=O)Nc1ccc(Br)cc1)N/N=C/c1ccc(F)cc1` gave TAAR1 agonist 18, TAAR1 antag 5, GPR7 antag 5 and LANA-H2B inh 3.
`Cc1cccc(NS(=O)(=O)c2cc(C(=O)N3CCc4ccccc4C3)ccc2Cl)c1C` gave TAAR1 agonist 10, TRPML3 ag -1, TRPN1 ag 0, TAAR1 antag 56*, GPR7 antag 19 and LANA-H2B inh -6.
`CCc1cc2c(SCC(=O)NC3CCCC3)ncnc2s1` gave TAAR1 agonist -1 and TAAR1 antag -5.
`COc1ccc(/C=C(/C(=O)c2cccs2)N2C=CC=CC2=C(C#N)C#N)cc1` gave TAAR1 agonist 22, TRPML3 ag 0, TRPN1 ag 0, TAAR1 antag 56* and GPR7 antag -1.
For Cc1cc(N2CCN(C(=O)OC(C)(C)C)C[C@H]2C)ccc1N1CCS(=O)(=O)CC1 the results were TAAR1 agonist 2 and TAAR1 antag 13.
For COc1ccccc1C(=O)Nc1nc(-c2ccc(S(=O)(=O)N3CCOCC3)cc2)cs1 the results were TAAR1 agonist 31, TRPML3 ag 3, TRPN1 ag 4, TAAR1 antag 69*, GPR7 antag -2 and LANA-H2B inh 4.
For O=S(=O)(Cc1ccc(Cl)cc1)Oc1ccc(Cl)cc1 the results were TAAR1 agonist 0 and TAAR1 antag 55*.
`Cc1cc(C)c(-n2c(C)cc(/C=C3/NC(=O)NC3=O)c2C)c(C)c1` gave TAAR1 agonist 33, TRPML3 ag -1, TRPN1 ag -4, TAAR1 antag -26, GPR7 antag -12 and LANA-H2B inh 3.
Screening O=S1(=O)N[C@@H](Cc2ccccc2)COc2cccc(N3CCCCC3)c21 returned TAAR1 agonist 1 and TAAR1 antag 7.
Screening O=C(NCc1ccc(F)cc1)N1[C@H]2CC[C@@H]1C=C(c1ccc(F)cc1OCc1ccccc1)C2 returned TAAR1 agonist 1 and TAAR1 antag 15.
For COC(=O)[C@]12C[C@H](CC(=O)NCc3ccccc3)C(=O)N(Cc3ccccc3)C1=C[C@H](C(C)(C)C)O[C@@H]2C the results were TAAR1 agonist -1 and TAAR1 antag -39.
`Cc1ccc(-n2c(-c3ccccc3)c[n+]3c2CCc2ccccc2-3)c(C)c1` gave TAAR1 agonist 1, TRPML3 ag -1, TRPN1 ag -1, TAAR1 antag 15, GPR7 antag 64* and LANA-H2B inh -2.
Screening Cc1c(C(=O)N2CCC(C(N)=O)CC2)oc2ccc(Br)cc12 returned TAAR1 agonist 2, TAAR1 antag -20 and LANA-H2B inh 5.
For CCN(CC)c1nc(Nc2ccccc2)nc(Oc2ccc(=O)[nH]n2)n1 the results were TAAR1 agonist 15, TRPML3 ag 0, TRPN1 ag 0, TAAR1 antag 2, GPR7 antag -3 and LANA-H2B inh -2.

From PubChem
